Shown are actives, neighbours in structure and some others; about 1.5% of the full set was active somewhere.
ABCG2 block – human ABCG2 inhibition, ABCB1 as counter-screen. IgMXP3 cells, JC-1 efflux, flow cytometry. inhibition, % at 6.6 µM. hit rate 0.1% among 190,000;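 active = inhibition above 80%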;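 also: 0% = DMSO and 100% = nicardipine control wells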
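Measure – % inhibition of efflux relative to nicardipine and DMSO · Test system – ABCG2 IgMXP3 and barcoded ABCB1 CCRF-Adr cell mix · Control set – nicardipine as high control, DMSO as low control · Compound – one concentration, 6.6 µM final · Signal – flow cytometry of retained JC-1 fluorescence · Timing – 10 min exposure at 25 °C with rotation, no wash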
EP2 modulator – EP2 receptor (human) modulation; hit rate 0.83% among 260,000; induction, % at 25 µM; P43116; EP2-expressing cells, cAMP HTRF FRET, PGE2 co-stimulation;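 active = compounds whose cAMP rise, as percent of the full-agonist control response, exceeds 60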;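 also: rat C6 glioma line stably carrying human EP2 under a CMV promoter; the protocol text gives 20 µM as final concentration; 100% = response of wells given 1 µM PGE2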
Target sequence (P43116 whole entry, looked up): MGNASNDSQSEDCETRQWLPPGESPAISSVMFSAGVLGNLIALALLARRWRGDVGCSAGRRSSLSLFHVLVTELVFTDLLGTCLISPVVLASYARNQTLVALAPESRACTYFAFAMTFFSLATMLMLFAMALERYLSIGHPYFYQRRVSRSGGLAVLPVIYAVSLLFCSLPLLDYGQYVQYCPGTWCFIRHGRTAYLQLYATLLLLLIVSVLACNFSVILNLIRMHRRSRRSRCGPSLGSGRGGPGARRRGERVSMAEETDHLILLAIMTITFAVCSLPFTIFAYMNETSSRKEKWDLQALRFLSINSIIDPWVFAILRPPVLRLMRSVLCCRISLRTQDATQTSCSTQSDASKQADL
RBBP9 inhibitor – blocks human serine hydrolase RBBP9 | O75884 | recombinant RBBP9, FP-Rh probe fluorescence polarization | inhibition, % at 7.94 µM | hit rate 0.2% among 220,000 | AID 1515;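 active = inhibition above the campaign mean of all tested compounds plus 3 SD, cut at about 14% in these data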;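 also: plate controls were DMSO wells with RBBP9 for no effect and wells lacking RBBP9 protein for full effect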
Target sequence (O75884 whole entry, looked up): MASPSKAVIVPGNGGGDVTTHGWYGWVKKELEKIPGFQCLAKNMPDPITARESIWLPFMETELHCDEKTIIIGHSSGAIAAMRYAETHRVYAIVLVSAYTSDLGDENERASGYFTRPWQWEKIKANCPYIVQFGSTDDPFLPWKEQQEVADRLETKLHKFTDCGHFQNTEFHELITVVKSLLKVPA
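Measured by – fluorescence polarization · Test system – RBBP9 protein · Input – 2.5 µM RBBP9 dispensing solution, before mixing · Measure – percent inhibition from mP, scaled between DMSO and no-protein wells · Benchmarks – DMSO-treated enzyme wells and wells lacking RBBP9 · Times – preincubation 30 min plus labeling 45 min at 25 °C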
ABCB1 inh – human ABCB1 inhibition, ABCG2 as counter-screen; P08183; CCRF-Adr cells, JC-1 efflux, flow cytometry; inhibition, % at 6.6 µM; hit rate 0.067% among 190,000; AID 1326; in the data active = inhibition above about 40%;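 also: 0% = vehicle and 100% = reference inhibitor; higher value means more JC-1 retained so stronger ABCB1 efflux block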
PGE2 EP2 inh – blocks the human prostaglandin E2 receptor EP2 | hit rate 0.52% among 260,000 | C6 glioma cells expressing human EP2, cAMP TR-FRET; cells stimulated with saturating PGE2 | P43116 | inhibition, % at 25 µM;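 active = percent inhibition above 40 after rounding to a whole number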;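 also: rat C6 glioma host cells with rolipram phosphodiesterase inhibitor present; the protocol text gives 20 µM as final concentration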
EP2 confirm – human EP2 receptor cAMP induction, negative in counter-screens; shares compounds with EP2 modulator; C6 glioma EP2 cells, cAMP HTRF induction; plus low (about EC15) PGE2 agonist; calls only at 20 µM (by protocol); hit rate 47% among 1,300;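 active = cAMP induction above 50% in the main assay while under 30% in all four parallel counter assays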;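 also: rat C6 glioma cells stably expressing human EP2 receptor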
* marks the source's active call; other numbers are inactive results; i = inactive; · = no result shown; + = active, no number; ! = not active in a repeat.

SMILES | ABCG2 block | EP2 modulator | RBBP9 inhibitor | ABCB1 inh | PGE2 EP2 inh | EP2 confirm
O=C(Cc1ccccc1)NN1C(=O)/C(=C\c2ccco2)SC1=S | · | 14.9 | · | · | 8.0 | ·
CC(=O)CSc1nnc(NC(=O)c2ccccc2C)s1 | · | -37.9 | · | · | 5.4 | ·
Cc1cccc(NCc2nc3ccccc3n2Cc2ccccc2)c1 | 1.0 | 66.3* | 13.8 | 0.3 | -0.6 | i
c1cncc(-c2nc(N3CCOCC3)c3c4c(sc3n2)CCC4)c1 | 1.6 | 58.8 | 4.0 | 0.5 | 5.8 | i
CCOC(=O)C1=NN(c2cccc(C)c2)C2(S1)SC(C(C)=O)=C(C)N2c1ccccc1 (configuration not stated) | 9.3 | 78.0* | 0.1 | 4.2 | 1.8 | +
CCC(c1nnnn1CCc1ccccc1)N(Cc1cc2cc(C)ccc2[nH]c1=O)C1CCCCC1 (configuration not stated) | · | 55.8 | · | · | 19.4 | ·
CCOc1ccc(C(C(=O)NC2CCCC2)N(C(=O)c2ccco2)C2CCCC2)cc1 (configuration not stated) | · | -15.7 | · | · | 4.6 | ·
CSc1nnc2c3ccccc3c3ccccc3c2n1 | 0.3 | 76.4* | 0.3 | -0.2 | · | +
Cc1ccc(N=N/C(=C\O)C(=O)c2ccc(Cl)cc2)cc1 | 2.0 | 88.8* | 1.8 | 0.2 | 5.9 | +
CC(C)(C)c1ccc(O)c(CN(Cc2c(O)ccc3ccccc23)C2CCCCC2)c1 | · | 34.5 | · | · | 38.5 | ·
c1cncc(-c2nc(NCCCN3CCOCC3)c3c4c(sc3n2)CCC4)c1 | 7.2 | -37.6 | -4.3 | 3.9 | 8.3 | ·
CC(=O)Nc1cc(C(F)(F)F)ccc1Oc1cccc(Br)c1 | 2.7 | -12.3 | -5.6 | 0.7 | 14.8 | ·
Cc1nc2ccccc2nc1SCC(=O)N1CCC(C)CC1 | 3.5 | 65.2* | -1.1 | 1.4 | 15.6 | i
C=CCn1c(=O)c2c(nc(-c3ccc(S(=O)(=O)O)cc3)n2C)n(C)c1=O | · | 66.2* | · | · | 19.1 | i
Cc1csc(NC(=O)/C=C\C(=O)O)n1 | · | 9.9 | · | · | 7.1 | ·
O=C(Nc1ccccc1)/C(=C/c1ccccc1)c1ccccc1 | 2.1 | 78.0* | -5.7 | 0.4 | 10.9 | +
Cc1occc1-c1nnc(SCC(=O)Nc2ccccc2N2CCCCC2)n1C | 3.3 | 55.2 | 4.2 | 1.1 | 7.2 | i
c1ccc(-c2noc(-c3cccc4ccccc34)n2)cc1 | 8.7 | 68.6* | -4.6 | 0.9 | 3.0 | i
COc1ccc(/C(O)=C2/C(=O)C(=O)N(C)C2c2ccc(Cl)cc2Cl)cc1OC (configuration not stated) | · | 24.2 | · | · | 12.8 | ·
Cc1cccc(C2(O)CCN(CC(O)c3ccccc3)CC2)c1 (configuration not stated) | · | -30.6 | · | · | 8.3 | ·
O=S(=O)(c1ccccc1)c1nc(-c2ccco2)oc1N1CCCCCC1 | 1.3 | 68.2* | 3.5 | 1.2 | 14.8 | i
Cn1c(N2CCN(S(=O)(=O)c3ccc(C(F)(F)F)cc3)CC2)nc2ccccc21 | · | -36.2 | · | · | 7.8 | ·
COC(=O)c1c(NC(=O)c2cccs2)sc(C(=O)Nc2cccc(Cl)c2C)c1C | · | 1.9 | · | · | 12.1 | ·
Cc1ccc(OCc2nnc(SCC(=O)NNC(=O)C3CCCCC3)n2C)cc1 | · | 9.2 | · | · | 8.6 | ·
CC(C)c1ccc(OCC(=O)NCC2CCCO2)cc1 (configuration not stated) | · | -6.0 | · | · | 11.1 | ·
SMILES | ABCG2 block | EP2 modulator | RBBP9 inhibitor | ABCB1 inh | PGE2 EP2 inh | EP2 confirm
O=C(Cc1ccc(Cl)cc1)Nc1ccccc1CO | 4.4 | 31.1 | 0.8 | 0.8 | 14.6 | ·
CC(C)[C@@H](Cn1nc(C2CC2)ccc1=O)NC(=O)C1(c2ccc(Cl)cc2)CCC1 | · | -12.7 | · | · | · | ·
O=C(CSc1nc2cc(Cl)ccc2s1)N1CCCc2ccccc21 | 3.9 | 67.8* | -4.0 | 0.9 | 4.0 | +
Cn1c(=O)c2c(nc(SCC(=O)Nc3nc4ccccc4s3)n2C)n(C)c1=O | · | -35.7 | · | · | 5.7 | ·
CCCCCCC/C=C\CCCCCCCCC(=O)O | · | 94.2* | · | · | 9.9 | +
Cn1c(=O)c(NC2CCCCC2)c2c3c(cccc31)C(=O)c1ccccc1-2 | 66.0 | 65.3* | -1.5 | 48.3* | 2.7 | +
Cc1ccc(C)c2[nH]c(=O)c(C(c3nnnn3CCc3ccccc3)N3CCOCC3)cc12 (configuration not stated) | 1.1 | 5.6 | -1.6 | 0.6 | 11.1 | ·
CCOCC(=O)Nc1cc(C(F)(F)F)ccc1Oc1cccc(Br)c1 | 5.1 | 65.2* | -2.7 | 0.6 | 11.3 | +
O=C(/C(=C/O)N=Nc1ccccc1)c1ccc(Cl)cc1 | 2.8 | 73.1* | -8.0 | 0.1 | 1.4 | +
CCOC(=O)C1=C(N)N2C(=O)C(C)SC2=C(C(=O)OC)C1c1ccccc1OC (configuration not stated) | 3.7 | 88.2* | 0.0 | 0.6 | 7.1 | +
CCOC(=O)c1ccc(NC(=O)C2CC(=O)N3CCN=C3S2)cc1 (configuration not stated) | · | -4.6 | · | · | 13.4 | ·
COP(=O)(OC)c1nc(-c2cccc3ccccc23)oc1N1CCCCC1 | 12.1 | 12.9 | -1.5 | 0.9 | 13.7 | ·
Cc1ccccc1/C=C/c1nc2ccccc2c(=O)n1CCc1ccccc1 | 10.2 | 70.6* | 1.7 | 0.9 | 12.6 | +
COc1ccc(-c2cc(-c3n[nH]c(=S)n3-c3cccc4ccccc34)[nH]n2)cc1 | -1.6 | 67.5* | -1.6 | -0.5 | 3.7 | i
O=C(O)c1nc2nc(Cl)c(Cl)nc2[nH]1 | · | 63.5*! | -5.7 | · | 4.1 | i
CC(C(=O)O)n1ncc2ccccc2c1=O (configuration not stated) | · | -8.5 | 1.5 | · | 6.8 | ·
CCOc1ccc(C(=O)Nc2ccccc2N2CCCC2)cc1 | 0.7 | -10.9 | -8.4 | 0.1 | 11.5 | ·
O=C(CSc1ncnc2c1oc1ccccc12)Nc1ccccc1C(F)(F)F | 1.2 | 79.2* | -1.8 | 0.2 | 11.2 | i
S=C1NC2(CCCCCC2)N=C1c1ccccc1 | 3.9 | 49.8 | -3.0 | 0.4 | 5.1 | ·
COc1ccccc1/C=c1\sc2nc(-c3ccco3)nn2c1=O | -1.5 | 22.1 | -0.4 | -0.4 | 6.8 | ·
CCOC(=O)CC(=O)CSc1ncnc2c1oc1ccccc12 | 1.7 | 66.6* | -5.7 | 0.1 | · | i
COc1ccc(-c2nnc3ccc(SCC(=O)Nc4nc5ccccc5s4)nn23)cc1OC | 12.4 | 65.9* | -7.8 | -0.5 | 17.3 | i
c1ccc(-c2cc(-c3ccncc3)nc3ccc4ccccc4c23)cc1 | 5.5 | 98.6* | -3.0 | 0.9 | 4.8 | +
CC1(C)Cc2ccccc2-c2nc3n(c(=O)c21)CCS3 | 4.7 | 74.0* | -6.0 | 0.6 | 10.3 | +
COc1cccc(C(=O)Nc2cccc(OCC(=O)O)c2)c1 | 2.7 | 92.6* | -0.3 | 0.6 | 5.6 | +
COc1ccc(CNC(=O)[C@H]2C=CCN2C(=O)C2CC2)cc1 | · | -23.0 | · | · | 0.9 | ·
C/C=C/C(=O)Nc1nc2ccc(OC)cc2s1 | · | -32.9 | · | · | 10.2 | ·

Screening data deposited in PubChem BioAssay by several laboratories.
